In assay [1] the target is T1, Androgen Receptor (Bos taurus) (UniProt Q5EM59).
T1 sequence (whole entry): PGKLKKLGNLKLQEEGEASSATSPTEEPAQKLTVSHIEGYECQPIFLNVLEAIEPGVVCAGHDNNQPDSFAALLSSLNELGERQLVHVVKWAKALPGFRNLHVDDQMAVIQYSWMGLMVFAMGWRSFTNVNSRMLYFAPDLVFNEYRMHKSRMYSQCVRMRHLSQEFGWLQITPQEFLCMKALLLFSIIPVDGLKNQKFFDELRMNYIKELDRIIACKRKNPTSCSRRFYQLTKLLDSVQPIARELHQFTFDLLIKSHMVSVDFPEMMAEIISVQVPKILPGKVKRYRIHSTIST
Briefly: Relative binding affinity(RBA) for 50% displacement of [3H]mibolerone from Androgen receptor compared to testorone. A digest of the protocol: (§1)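 Receptor source was calf uterine cytosol (105000g supernatant, 3 mg/mL protein in assay). Buffers were Tris/EDTA pH 7.4, with NaN₃ for ER, molybdate/glycerol for AR, and sucrose for PR. Tracers were 1 nM [³H]estradiol, [³H]mibolerone or [³H]Org 2058. Incubation was at 0–4 °C for 16 h (ER) or 2 h (AR, PR), with 4–6 competitor concentrations. Nonspecific binding used 2 µM of the unlabeled hormone. Separation was by dextran-coated charcoal. RBA is the ratio of IC50 values for hormone and compound ×100, mean of two triplicate experiments.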
(In general: Displacement assays read how much labelled ligand stays bound in the presence of the test substance.)

The test system of assay [2] is MDA-MB-231. Briefly: Cytostatic effect on hormone-independent MDA-MB 231 human breast cancer cell proliferation at 1x10E-5 M. It is filed as functional. A digest of the protocol:
(§2)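 Cells were plated at about 2 × 10⁴ per well in six-well dishes. MCF-7 cells were grown in modified improved MEM with 5% NCS, switched to charcoal-treated NCS two weeks before the test, and exposed for 5 days with a re-dose on day 4. MDA-MB 231 cells were grown in McCoy 5a with 10% NCS and exposed for 2 days. Compounds were given 1 day after plating in 0.1% DMSO, with DMSO-matched controls. Read-out was cell number as % T/C, mean of three experiments with six dishes.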

Assay [3] deals with MDA-MB-231. Briefly: Effect on [3H]thymidine incorporation into MDA-MB 231 human breast cancer cells at 1x10E-5 M. It is filed as functional. The procedure, abridged:
(§3)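 Cells were seeded at ~2 × 10⁴ per well, treated from the next day in 0.1% DMSO, with DMSO controls. MCF-7 cells were held in charcoal-stripped NCS for 2 weeks, treated for 5 days and re-dosed on day 4. MDA-MB 231 cells were grown in McCoy 5a/10% NCS and treated for 2 days. At the end, 1 µCi [³H]thymidine per well was added for 2 h. Result is % T/C, mean of three experiments × six dishes.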
A general note: Dividing cells build labelled thymidine or BrdU into new DNA.

The subject of assay [4] is MDA-MB-231. Briefly: Effect on [3H]-thymidine incorporation into MDA-MB 231 human breast cancer cells at 1x10E-6M. It is filed as functional. A digest of the protocol:
as §3

The test system of assay [5] is MDA-MB-231. The experiment in a line: Cytostatic effect on hormone-independent MDA-MB 231 human breast cancer cell proliferation at5x10E-6M. It is filed as functional. The procedure, abridged: as §2
In assay [6] the test system is MCF7. Briefly: Effect on hormone-dependent MCF-7 human breast cancer cell proliferation at 1x10E-7M. It is filed as functional. A digest of the protocol: as §2
For assay [7], the system named is MCF7. Briefly: Effect on [3H]thymidine incorporation into MCF-7 human breast cancer cells at 1x10E-7M. It is filed as functional. A digest of the protocol:
as §3

Assay [8] relates to MCF7. The experiment in a line: Effect on hormone-dependent MCF-7 human breast cancer cell proliferation at 1x10E-5 M. It is filed as functional. A digest of the protocol: as §2
The target in assay [9] is T2, Estrogen receptor (Mus musculus) (UniProt O08537+P19785). Briefly: Estrogenic activity in uterotrophic assay in immature mice at 125 ug subcutaneous dose. It is filed as functional. The procedure, abridged:
(§4)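 Immature female NMRI mice, 20 days old, in groups of 6-10, were dosed sc once daily for three consecutive days. Compounds were given in PEG/0.9% saline 1:1; vehicle controls were included. Animals were killed 24 h after the last dose. Uteri were fixed in Bouin solution and the effect was taken as uterine dry weight (mg)/body weight (g) ×100, given as mean ± SD.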

For assay [10], the target named is T2, Estrogen receptor (Mus musculus). Briefly: Estrogenic activity in uterotrophic assay in immature mice at 2 ug subcutaneous dose. It is filed as functional. The procedure, abridged:
as §4

Assay [11] shares this target. Briefly: Estrogenic activity in uterotrophic assay in immature mice at 250 ug subcutaneous dose. It is filed as functional. A digest of the protocol:
as §4

The target is the same in assay [12]. The experiment in a line: Estrogenic activity in uterotrophic assay in immature mice at 50.0 ug subcutaneous dose. It is filed as functional. The procedure, abridged: as §4
Assay [13] shares this target. The experiment in a line: Inhibition of 0.4 ug estrone-stimulated uterine growth in mice at 2 ug subcutaneous dose. It is filed as functional. The procedure, abridged:
(§5)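 Immature 20-day-old female NMRI mice received sc injections on three consecutive days. Each injection held 0.4 µg estrone plus the compound in PEG/saline 1:1. […] Significance was tested by Mann-Whitney U test.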

The target is the same in assay [14]. The experiment in a line: Inhibition of 0.4 ug estrone-stimulated uterine growth in mice at 250 ug subcutaneous dose. It is filed as functional. A digest of the protocol:
as §5

The species entered for assay [15] is Bos taurus. Briefly: Relative binding affinity(RBA) as ratio of progesterone and compound required to displace [3H]-org 2058 binding to Progesterone receptor by 50%. A digest of the protocol: as §1
Assay [16] has as its target T3, Androgen receptor (Mus musculus) (UniProt P19091).
T3 sequence (whole entry): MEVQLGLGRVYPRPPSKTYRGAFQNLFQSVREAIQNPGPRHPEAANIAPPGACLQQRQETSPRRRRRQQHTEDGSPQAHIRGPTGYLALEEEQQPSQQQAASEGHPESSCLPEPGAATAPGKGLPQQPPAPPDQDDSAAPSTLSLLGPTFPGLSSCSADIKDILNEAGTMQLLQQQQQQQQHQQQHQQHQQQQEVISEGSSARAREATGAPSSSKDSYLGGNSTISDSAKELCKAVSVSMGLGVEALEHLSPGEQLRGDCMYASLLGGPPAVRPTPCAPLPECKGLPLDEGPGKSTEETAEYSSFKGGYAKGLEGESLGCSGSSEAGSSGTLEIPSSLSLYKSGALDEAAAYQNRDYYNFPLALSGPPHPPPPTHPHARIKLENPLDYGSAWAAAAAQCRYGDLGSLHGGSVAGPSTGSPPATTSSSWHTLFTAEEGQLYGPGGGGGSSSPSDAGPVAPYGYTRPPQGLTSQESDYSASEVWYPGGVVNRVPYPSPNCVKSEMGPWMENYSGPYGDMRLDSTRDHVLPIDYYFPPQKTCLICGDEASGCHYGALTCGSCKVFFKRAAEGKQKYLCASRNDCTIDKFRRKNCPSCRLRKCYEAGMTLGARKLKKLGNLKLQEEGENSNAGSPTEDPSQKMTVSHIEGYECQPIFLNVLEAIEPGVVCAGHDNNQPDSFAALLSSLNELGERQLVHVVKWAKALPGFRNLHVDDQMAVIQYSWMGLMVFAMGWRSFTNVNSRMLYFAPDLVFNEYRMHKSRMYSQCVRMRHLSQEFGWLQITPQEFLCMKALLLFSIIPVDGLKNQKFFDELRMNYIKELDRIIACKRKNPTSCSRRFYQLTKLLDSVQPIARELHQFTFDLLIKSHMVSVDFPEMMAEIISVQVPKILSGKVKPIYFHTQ
The experiment in a line: Relative effect on seminal vesicle weight in adult and castrated mice at 100 ug dose. It is filed as functional, tissue-based. The procedure, abridged:
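Adult male mice, 23–25 g, six per group, were used intact or castrated via the scrotal route under ether 5 days before the test. Castrates received 0.3 mg testosterone propionate daily. Compounds were injected daily in olive oil for nine days. Seminal vesicles were taken 24 h later, fixed in Bouin solution, dried overnight at 100 °C and weighed. Result is organ mg/body g ×100; % inhibition = [1 − treated/control] × 100.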

The T/C is the ratio of treated to control. One may read the inhibition as the share of the control response that was lost under treatment. A low value points to a response near the control.

T2 sequence (O08537 whole entry, looked up): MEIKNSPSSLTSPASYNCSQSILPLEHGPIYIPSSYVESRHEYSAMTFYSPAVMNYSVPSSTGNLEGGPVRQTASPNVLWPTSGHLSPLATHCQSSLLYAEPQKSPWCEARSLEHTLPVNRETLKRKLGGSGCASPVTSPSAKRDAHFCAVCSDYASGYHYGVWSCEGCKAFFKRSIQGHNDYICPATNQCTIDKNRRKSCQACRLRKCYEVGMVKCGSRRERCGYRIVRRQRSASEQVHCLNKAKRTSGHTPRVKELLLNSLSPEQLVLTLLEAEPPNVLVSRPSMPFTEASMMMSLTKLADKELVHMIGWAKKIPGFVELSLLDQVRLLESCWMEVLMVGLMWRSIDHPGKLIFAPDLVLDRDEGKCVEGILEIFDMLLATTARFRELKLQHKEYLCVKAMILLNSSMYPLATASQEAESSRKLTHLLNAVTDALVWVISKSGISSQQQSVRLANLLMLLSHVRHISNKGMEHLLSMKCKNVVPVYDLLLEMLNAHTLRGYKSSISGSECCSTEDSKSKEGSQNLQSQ
T2 sequence (P19785 whole entry, looked up): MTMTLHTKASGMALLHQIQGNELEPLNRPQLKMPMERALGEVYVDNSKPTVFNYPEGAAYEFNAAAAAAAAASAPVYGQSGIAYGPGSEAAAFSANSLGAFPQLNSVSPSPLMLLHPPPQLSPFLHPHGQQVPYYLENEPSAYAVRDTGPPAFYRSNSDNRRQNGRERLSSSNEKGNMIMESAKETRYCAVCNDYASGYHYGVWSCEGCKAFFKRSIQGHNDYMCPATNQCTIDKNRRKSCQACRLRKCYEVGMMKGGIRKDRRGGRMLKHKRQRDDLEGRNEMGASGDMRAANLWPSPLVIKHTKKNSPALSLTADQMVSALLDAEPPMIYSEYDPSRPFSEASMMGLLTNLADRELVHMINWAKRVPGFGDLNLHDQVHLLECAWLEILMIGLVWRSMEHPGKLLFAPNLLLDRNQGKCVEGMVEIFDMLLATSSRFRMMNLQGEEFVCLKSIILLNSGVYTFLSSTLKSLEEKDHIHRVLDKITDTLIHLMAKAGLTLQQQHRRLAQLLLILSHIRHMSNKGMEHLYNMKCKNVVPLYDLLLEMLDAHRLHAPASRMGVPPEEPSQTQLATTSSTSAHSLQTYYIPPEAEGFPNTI

Consider `CCC1Cc2cc(OC(C)=O)ccc2-c2cc3cc(OC(C)=O)ccc3n21` (stereo unspecified), for which the values for the RBA in assay [1] and in [15] were 0.23 and 0.13, respectively. Moreover, the T/C in [2] was found to be 4%; in assay [3] it was 4%; in assay [4], 45%; in [5], 4%; in assay [6], 80%; in assay [7], 63%. This molecule also yielded a T/C in assay [8] of 8%. Also, the Effect in assay [9] was 39.5; in assay [10] it was 18.5; in assay [11], 42.6; in assay [12], 45.7. Further, the inhibition turned out to be 7.2% in [13] and 34.1% in [14]. The molecule further returned a Relative seminal vesicle weight in assay [16] of 54.5.

These data come from ChEMBL document CHEMBL1124929, “Indolo[2,1-a]isoquinolines. Syntheses, steroid hormone receptor binding affinities, and cytostatic activity” (1990).
